Paper PMC6939458 (Cancer cell, 2019)
Where “and” joins values, the source holds several entries; their conditions need not be identical. Equal entries are not always repeated.

How the values were obtained:
MYC/MAX/DNA complex = MYC/MAX/DNA complex (Homo sapiens, UniProt P01106); assay: EMSA, MYC/MAX/DNA complex formation; type: biochemical
MAX/MAX homodimer = MAX/MAX homodimer (Homo sapiens, UniProt P61244); assay: EMSA, MAX/MAX homodimer binding to E-box DNA; type: biochemical
MYC = MYC (Homo sapiens, UniProt P01106); assay: Cellular thermal shift assay; type: cell-based
Summary of the method: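 PC3 cells (70–80% confluent; also PC3 stably expressing Flag-MYCT58A, puromycin 1.5 μg/ml selected) treated with test compound or DMSO for 30 min. Cells washed, resuspended in PBS with protease/phosphatase inhibitors plus the same compound dose, split into 7–10 aliquots (~1 million cells each), heated 2 min at graded temperatures, then 3 min room temperature. Lysates boiled 5 min at 90 °C; MYC quantified by Western blot densitometry to build melt curves.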

MYC353–439 = MYC353–439 (Homo sapiens, UniProt P01106); assay: Fluorescence polarization competition assay against 10074-G5; type: binding
MYC/MAX interaction = MYC/MAX interaction (Homo sapiens, UniProt P01106); assay: Co-immunoprecipitation and proximity ligation assay in PC3 cells; type: cell-based; settings: 6 μM
Summary of the method: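 For PLA, PC3 or PC3 T58A cells were grown in chamber slides and treated for 1 to 2 hr, then fixed in 4% PFA and permeabilised with 0.5% Triton-X. PLA signals per cell were counted by image analysis. For co-IP, cells were lysed in 20 mM Tris-HCl pH 8.0, 100 mM NaCl, 1 mM EDTA and 0.5% NP-40. Pellets were enzymatically sheared for 90 min at 4 °C and precipitates were analysed by western blot.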

[1] = system: 468 kinases, including GSK3β; assay: KINOMEscan kinome screen; type: binding; settings: 6 μM
[2] = system: phosphatase inhibition screening panel; assay: Phosphatase inhibition screening panel; type: biochemical; settings: 10-dose 3-fold serial dilutions starting at 100 μM
Summary of the method: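 Run in 10-dose IC₅₀ mode, each compound tested singly, with a PTP1B inhibitor as control compound.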

GSK3β-mediated MYC pT58 = GSK3β-mediated MYC pT58 (Homo sapiens, UniProt P01106); assay: In vitro kinase assay; type: biochemical; settings: 6 μM
Summary of the method: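 Phosphorylation reactions were run in kinase buffer (25 mM Tris-HCl pH 7.5, 5 mM β-glycerophosphate, 2 mM DTT, 0.1 mM sodium vanadate, 10 mM MgCl₂) at room temperature for 2 hr in total.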

[3] = system: pheochromocytoma PC12 cells; assay: Cell viability, PC12 cells; type: cell-based; settings: PC12, does not require MYC/MAX dimer for proliferation
Summary of the method: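 PC12 cells were grown in F-12K with 2% heat-inactivated FBS and 12.5% horse serum. They were seeded at 1000 to 5000 cells per well in 96-well plates and treated for 2 to 7 days. Read-out was viable-cell count or MTS absorbance at 490 nm.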

[4] = system: MycCaP organoids and FVB mouse prostate organoids; assay: Prostate organoid culture; type: cell-based; settings: 4 days treatment
Summary of the method: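 Prostate lobes from 8–10-week-old FVB males were minced and digested with collagenase in RPMI1640/10% FBS for 2 hr at 37 °C. Trypsin and DNase I followed, then a 40 μm strainer. Cells were plated on ultra-low-attachment plates: 5,000 normal cells or 1000 MycCaP cells per 100 μl, with media added at day 4. Organoids formed by day 7 (normal) or day 4 (MycCaP). They were pelleted, resuspended in media with compound or DMSO, and imaged in bright field 4 days after treatment.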

[5] = system: MYC transcriptional activity (E-box-luciferase); assay: E-box luciferase reporter assay in vitro; type: cell-based
Summary of the method: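 MycCaP cells stably carrying either MYC E-box-luciferase reporter or control mCherry-P2A-luciferase vector plated 10000 cells/well. Serial dilution of test compound added the next day; luminescence read by Steady-Glo after 4 hr treatment.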

γ-H2AX = γ-H2AX staining; type: cell-based, human; settings: 10 μM, 24-hour treatment
Summary of the method: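 PC3 cells were fixed in 4% PFA and permeabilised with 0.5% Triton-X. They were then stained with anti-phospho-histone H2A.X (Ser139) antibody at 1:1000.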

[6] = Pharmacokinetics of 361 in C57BL/6 mice; type: in vivo; settings: male, C57BL/6, mouse, plasma, 50 mg/kg
MycCaP tumor allografts = assay: MycCaP allograft/xenograft mouse model; type: in vivo
Summary of the method: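 Male FVB (allograft) or NSG (xenograft) mice, 6–8 weeks, ~25 g, acclimated >4 days. Injected s.c. in flanks with 1 × 10⁶ MycCaP E-box-luciferase cells in 100 μl Matrigel. Tumors followed by caliper ((length × width × width)/2) and by bioluminescent imaging after i.p. substrate injection. Body weight recorded. Tumor tissue assessed by H&E and immunofluorescence for Ki67, MYC pT58 and PD-L1.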

[7] = system: human prostate cancer patient derived xenografts; assay: Prostate cancer PDX model; type: in vivo, mouse; settings: 55 mg/kg/day, 3 consecutive days a week for 2 weeks
Summary of the method: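 Minced fragments (~10 mm²) of prostate PDX TM00298 were implanted into the flanks of male NSG mice. Once grafts were measurable, test compound was given i.p. at 55 mg/kg/day on 3 consecutive days a week for two weeks. Tumour growth was expressed as percentage, n = 9 or 10 grafts.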

MycCaP cells = assay: Caspase-3 and immunogenic cell death assays in MycCaP cells; type: cell-based, mouse
Summary of the method: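 MycCaP cells exposed to 4 μM test compound for 72 hr; supernatants collected. Secreted ATP read by bioluminescent kit and HMGB1 by ELISA, with cell counts taken for quantification. Surface calreticulin: cells stained with rabbit anti-calreticulin (1:1000, 60 min), then Alexa Fluor 488 anti-rabbit (1 μg/ml), read by flow cytometry.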

[8] = MycCaP E-box-Luc allografts, i.p.
[9] = MycCaP tumor tissue after treatment
[10] = MycCaP tumors post-361 treatment

Sequence of MYC (P01106 16-454): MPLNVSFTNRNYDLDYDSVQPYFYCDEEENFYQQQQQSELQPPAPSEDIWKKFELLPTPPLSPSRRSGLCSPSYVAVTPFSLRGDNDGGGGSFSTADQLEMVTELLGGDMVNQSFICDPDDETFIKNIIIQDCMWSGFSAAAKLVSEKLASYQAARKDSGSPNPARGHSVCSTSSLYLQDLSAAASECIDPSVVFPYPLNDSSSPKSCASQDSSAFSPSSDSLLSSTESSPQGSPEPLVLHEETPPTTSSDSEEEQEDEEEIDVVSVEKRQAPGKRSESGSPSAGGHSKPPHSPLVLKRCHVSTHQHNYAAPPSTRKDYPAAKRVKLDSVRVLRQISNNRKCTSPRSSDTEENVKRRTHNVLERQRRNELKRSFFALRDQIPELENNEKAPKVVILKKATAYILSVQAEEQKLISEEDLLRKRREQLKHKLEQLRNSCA
Sequence of MYC/MAX interaction (P01106 16-454): as above
Sequence of MYC/MAX/DNA complex (P01106 368-454, one chain of several): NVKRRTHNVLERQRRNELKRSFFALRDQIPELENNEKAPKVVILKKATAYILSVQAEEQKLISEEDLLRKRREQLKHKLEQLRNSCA
Sequence of MAX/MAX homodimer (P61244 whole entry): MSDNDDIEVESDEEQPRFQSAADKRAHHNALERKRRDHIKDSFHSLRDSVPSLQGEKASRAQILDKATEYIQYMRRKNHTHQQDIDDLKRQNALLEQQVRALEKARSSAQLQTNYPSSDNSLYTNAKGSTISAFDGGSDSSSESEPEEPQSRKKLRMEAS
Sequence of GSK3β-mediated MYC pT58 (P01106 16-454): as the sequence (P01106 16-454) above
Sequence of MYC353–439 (P01106 368-454): as the sequence (P01106 368-454, one chain of several) above

For `Cn1nc(C(F)(F)F)cc1-c1ccc(OCc2ccc(Cl)cc2)c(-c2cc(C(F)(F)F)cc(C(F)(F)F)c2)c1O` [Compound 361, 6-((4-chlorobenzyl)oxy)-3-(1-methyl-3-(trifluoromethyl)-1H-pyrazol-5-yl)-3’,5’-bis(trifluoromethyl)-[1,1’-biphenyl]-2-ol], the “disruption of MYC/MAX/DNA complex formation” value (MYC/MAX/DNA complex; EMSA) was “impaired”, the activity in vitro (MYC/MAX/DNA complex; EMSA and cell viability assays) was “active” and the “MAX/MAX homodimer binding to E-box DNA” value (MAX/MAX homodimer) was “but not the closely related MAX/MAX homodimer”. For the same compound, the “interaction with MYCT58A by CETSA” value (MYC; 6 μM, MYCT58A-expressing PC3 cells) was “can interact”, the “thermal stability of MYC protein (CETSA)” value (MYC; PC3 cells, 30 min, 361 4–10 μM, G5 15–60 μM, 360 6 μM) was “significant thermal destabilization” and the Kd (MYC353–439) was 3.2 µM. The “MYCT58A/MAX interactions (PLA)” value (MYC/MAX interaction; MYCT58A-expressing PC3 cells) was “disrupted”, the “MYC/MAX interaction by co-IP and PLA” value (MYC/MAX interaction; PC3 cells, 1 hr) was “disruption of the MYC/MAX interaction” and the kinome screen result [1] was “negative”. For the same compound, the “phosphatase inhibition screening panel result” value [2] was “negative”, the “pT58 levels in in vitro kinase assay” value (GSK3β-mediated MYC pT58) was “significantly increased pT58 levels” and the “effect on cell viability” value [3] was “little effect”. For the same compound, the “sensitivity of MycCaP versus normal prostate organoids” value [4] was “more sensitive”, the “E-box-luciferase versus CMV-luciferase activity in vitro” value [5] was “selectively inhibited E-box-luciferase but not CMV-luciferase activity” and the “induction of γ-H2AX” value (γ-H2AX) was “did not observe induction”. The Cmax ([6]; ip) was 27200 ng/mL and 46 µM, the concentration at 24 hr ([6]; ip) was 12700 ng/mL and 21 µM and the half-life ([6]; ip) was 44 h. For the same compound, the Cmax ([6]; po) was 13900 ng/mL and 23 µM, the concentration at 24 hr ([6]; po) was 9 µM and 5280 ng/mL and the half-life ([6]; po) was 20 h. The “tumor inhibitory effect, FVB versus NSG mice” value (MycCaP tumor allografts; 50 mg/kg/day for 4 days) was “stronger tumor inhibitory effect in immunocompetent FVB mice”, the “tumor immune cells by flow cytometry” value (MycCaP tumor allografts; 50 mg/kg/day, 2 days on/2 days off for 2 rounds) was “an increase in CD3^+CD4^+ and CD3^+CD8^+ T cells, IFNγ-expressing CD4^+ and CD8^+ T cells, TNFα-expressing CD8^+ cells, dendritic cells and NK cells” and the body weight (MycCaP tumor allografts; 70 mg/kg/day) was “without additional loss in mouse body weight”. For the same compound, the body weight loss (MycCaP tumor allografts; 100 mg/kg/day, average) was 10%, the “tumor growth, combination with anti-PD1” value (MycCaP tumor allografts; 361 50 mg/kg/day 2 days then anti-PD1 100 μg/d 2 days, 4 cycles) was “synergistic suppression of tumor growth” and the tumor growth (MycCaP tumor allografts; FVB mice, established MycCaP allografts, 100 mg/kg/day) was “induced tumor regression”. The “E-box luciferase activity in vivo” value (MycCaP tumor allografts; [8]) was “significantly reduced”, the “tumor size, rapid in vivo screen” value (MycCaP tumor allografts; [8]) was “significantly reduced” and the “Ki67 proliferation marker in tumor tissues” value (MycCaP tumor allografts; [9]) was “decreased”. For the same compound, the “MYC pT58 level in tumor tissues” value (MycCaP tumor allografts; [9]) was “increased”, the “PD-L1 expression on tumor cells” value (MycCaP tumor allografts; [10]) was “upregulation of PD-L1 expression” and the “tumor infiltration of CD3+ T cells” value (MycCaP tumor allografts; [10]) was “enhanced tumor infiltration of CD3^+ T cells”. For the same compound, the tolerability (MycCaP tumor allografts; combination study dose, 50 mg/kg/day 2 days on/off) was “well-tolerated”, the tumor growth (MycCaP tumor allografts; treatment re-started at 70 mg/kg/day) was “effective in controlling tumor growth” and the anti-tumor efficacy [7] was “confirmed 361 anti-tumor efficacy”. For the same compound, the “markers of immunogenic cell death” value (MycCaP cells; 4 μM, 72 hr) was “significant upregulation of cell surface calreticulin expression, and release of HMGB1 and ATP” and the “cancer cell death, caspase-3” value (MycCaP cells; 6 μM) was “induces cancer cell death with activated caspase-3 expression”.
